Reference: ChEMBL document CHEMBL4382295, “Enhanced Tumor Selectivity of 5-Fluorouracil Using a Reactive Oxygen Species-Activated Prodrug Approach” (ACS Med Chem Lett, 2019)
Active and inactive are the calls of the source. The calls are words filed in the database; no cut-off is given here.

Legend:
NCI-H522 = assay: Antiproliferative activity against human NCI-H522 cells assessed as growth inhibition at 50 uM after 48 hrs by sulforhodamine B assay relative to control; assay type: functional; details: NCI-H522, 48 h, read-out: GI
Method in brief: (§1)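 NCI cell-line screen (protocol per DTP/NCI). Cells exposed to a single concentration of 50 μM for 48 h, then percent growth inhibition determined.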

MDA-MB-435 = assay: Antiproliferative activity against human MDA-MB-435 cells assessed as growth inhibition at 50 uM after 48 hrs by sulforhodamine B assay relative to control; assay type: functional; details: MDA-MB-435, 48 h, read-out: GI; method in brief: as §1
OVCAR-3 = assay: Antiproliferative activity against human OVCAR3 cells assessed as growth inhibition at 50 uM after 48 hrs by sulforhodamine B assay relative to control; assay type: functional; details: OVCAR-3, 48 h, read-out: GI; method in brief: as §1
MCF7 [1] = assay: Antiproliferative activity against human MCF7 cells assessed as growth inhibition at 50 uM after 48 hrs by sulforhodamine B assay relative to control; assay type: functional; details: MCF7, 48 h, read-out: GI; method in brief: as §1
MDA-MB-468 = assay: Antiproliferative activity against human MDA-MB-468 cells assessed as growth inhibition at 50 uM after 48 hrs by sulforhodamine B assay relative to control; assay type: functional; details: MDA-MB-468, 48 h, read-out: GI; method in brief: as §1
MCF7 [2] = assay: Induction of DNA damage in human MCF7 cells assessed as increase in gammaH2AX level after 48 hrs by DAPI staining based immunofluorescence assay; assay type: functional, cell-based
Method in brief: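 MCF7 cells treated 48 h at the indicated concentrations. γH2AX formation, a marker of DNA double-strand breaks, visualized by immunofluorescence.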

MCF7 [3] = assay: Antiproliferative activity against human MCF7 cells assessed as reduction in cell viability at 1 to 100 uM after 48 to 72 hrs by CCK8 assay; assay type: functional, cell-based
Method in brief: (§2)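 Breast cancer MCF7 cells and normal MEC1 cells treated at a range of concentrations, concentrations up to 100 μM. Cell viability then measured. Mean ± SD, n = 4.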

[4] = Cytotoxicity against human MEC1 cells assessed as cell viability at 1 to 100 uM after 48 to 72 hrs by CCK8 assay relative to control; assay type: cell-based; details: read-out: Activity; method in brief: as §2
MCF7 [5] = assay: Induction of apoptosis in human MCF7 cells assessed as increase in cleaved PARP1 level up to 100 uM after 48 hrs by Western blot analysis; assay type: functional, cell-based
Method in brief: (§3)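 MCF7 cells treated 48 h at the indicated concentrations, with vehicle-treated cells as control. Lysates immunoblotted for PARP1 and caspase 3 and their cleaved forms (CL-PARP1, CL-caspase 3).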

MCF7 [6] = assay: Induction of apoptosis in human MCF7 cells assessed as increase in cleaved caspase-3 level up to 100 uM after 48 hrs by Western blot analysis; assay type: functional, cell-based; method in brief: as §3
MCF7 [7] = assay: Antiproliferative activity against human MCF7 cells assessed as reduction in cell viability at 50 to 100 uM after 48 hrs in presence of ROS scavenger NAC by MTT assay
[8] = Acute toxicity in C57BL/6J mouse assessed as death at 100 mg/kg, ip administered every other day for 12 days; assay type: organism-based; details: in vivo, 288 h
[9] = Acute toxicity in C57BL/6J mouse assessed as decrease in body weight at 100 mg/kg, ip administered every other day for 12 days; assay type: organism-based; details: in vivo, 288 h
[10] = Acute toxicity in C57BL/6J mouse assessed as death at 100 mg/kg, ip administered every other day for 15 days measured during compound dosing; assay type: organism-based; details: in vivo, 360 h
Method in brief: (§4)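 Wild-type male C57BL/6 mice, randomized into three groups of seven (21 total): vehicle (5% DMSO and 15% polyethylene glycol in saline) or 100 mg/kg test article. Dosed ip every other day for 15 days. Survival, body weight, eating, drinking and activity were recorded throughout treatment.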

[11] = Acute toxicity in C57BL/6J mouse assessed as abnormality in eating at 100 mg/kg, ip administered every other day for 15 days measured during compound dosing; assay type: organism-based; details: in vivo, 360 h; method in brief: as §4
[12] = Acute toxicity in C57BL/6J mouse assessed as abnormality in drinking at 100 mg/kg, ip administered every other day for 15 days measured during compound dosing; assay type: organism-based; details: in vivo, 360 h; method in brief: as §4
[13] = Acute toxicity in C57BL/6J mouse assessed as effect on normal activity at 100 mg/kg, ip administered every other day for 15 days measured during compound dosing; assay type: organism-based; details: in vivo, 360 h; method in brief: as §4
[14] = Acute toxicity in C57BL/6J mouse assessed as decrease in body weight at 100 mg/kg, ip administered every other day for 15 days measured during compound dosing; assay type: organism-based; details: in vivo, 360 h; method in brief: as §4

Row | Structure (SMILES) | inhibition of growth at 50 µM (NCI-H522) | inhibition of growth at 50 µM (MDA-MB-435) | inhibition of growth at 50 µM (OVCAR-3) | inhibition of growth at 50 µM (MCF7 [1]) | inhibition of growth at 50 µM (MDA-MB-468) | Activity (MCF7 [2]) | Activity (MCF7 [3]) | viability at up to 100 µM [4] | Activity (MCF7 [5]) | Activity (MCF7 [6]) | Activity (MCF7 [7]) | Activity [8] | Activity [9] | Activity [10] | Activity [11] | Activity [12] | Activity [13] | Activity [14]
1 | O=c1[nH]c(=O)n(Cc2ccc(B(O)O)cc2)cc1F | 44% | 65% | 30% | 33% | 22% | Active | Active | > 95% | Active | Active | inactive | – | – | – | – | – | – | –
2 | O=c1[nH]c(=O)n(Cc2ccccc2)cc1F | – | – | – | – | – | – | inactive | – | – | – | – | – | – | – | – | – | – | –
3 | O=c1[nH]cc(F)c(=O)[nH]1 [FLUOROURACIL] | – | – | – | – | – | Active | Active | – | Active | Active | – | Toxic | Toxic | – | – | – | – | –
4 | CC1(C)OB(c2ccc(Cn3cc(F)c(=O)[nH]c3=O)cc2)OC1(C)C | 90% | 96% | 95% | 81% | 87% | Active | Active | > 95% | Active | Active | inactive | – | – | Non-Toxic | Non-Toxic | Non-Toxic | Non-Toxic | Non-Toxic
